According to ChEMBL document CHEMBL5724801, “EUbOPEN Chemogenomics Library - Multiplex” (2024):
Where “and” joins values, the source holds several entries; their conditions need not be identical. Identical values can stand only once.

Test system: Fibroblast
Assay: Multiplex assay against human fibroblast
Format: toxicity, cell-based
How it was run: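 Compound was added to live cells that had been stained at seeding with Hoechst33342, BioTracker Green Microtubule Cytoskeleton Dye, MitoTracker Red and Annexin V Alexa Fluor 680, and imaging followed on a CQ1 microscope at 37°C and 5% CO2. CellPathfinder machine-learning gating divided cells into Hoechst high-intensity objects or normal cells, normal cells into healthy, pyknosed or fragmented nuclei, and pyknosed cells into mitotic or apoptotic. Tubulin, mitochondrial-mass and membrane-permeability phenotypes are per cents of healthy-nucleus cells.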

[1] = 12 h, 1 µM, compound concentration 1 uM
[2] = 12 h, 10 µM, compound concentration 10 uM
[3] = 24 h, 1 µM, compound concentration 1 uM
[4] = 24 h, 10 µM, compound concentration 10 uM
[5] = 48 h, 1 µM, compound concentration 1 uM
[6] = 48 h, 10 µM, compound concentration 10 uM

## S=c1[nH]nc(-c2cccs2)n1-c1ccccc1
[1]
  Population Apoptotic (%): 10.45% and 27.27%
  Population Fragmented Nuclei (%): 8.13% and 2.86%
  Population Healthy Nuclei (%): 59.81% and 84.57%
  Population Hoechst High Intensity Objects (%): 0%
  Population Membrane Permeable-Phenotype (%): 2.4% and 4.05%
  Population Mitochondria Different-Phenotype (%): 10.4% and 6.76%
  Population Mitotic Cells (%): 89.55% and 72.73%
  Population Normal (%): 100%
  Population Pyknosed Nuclei (%): 32.06% and 12.57%
  Population Tubulin-Different-Phenotype (%): 13.6% and 28.38%
  Total Cell Count: 209 and 175
[2]
  Population Apoptotic (%): 17.07% and 26.67%
  Population Healthy Nuclei (%): 62.62% and 78.84%
  Population Hoechst High Intensity Objects (%): 0%
  Population Membrane Permeable-Phenotype (%): 5.97% and 4.03%
  Population Mitochondria Different-Phenotype (%): 8.21% and 11.41%
  Population Mitotic Cells (%): 82.93% and 73.33%
  Population Normal (%): 100%
  Population Pyknosed Nuclei (%): 19.16% and 15.87%
  Population Tubulin-Different-Phenotype (%): 14.18% and 20.13%
  Total Cell Count: 214 and 189
[3]
  Population Fragmented Nuclei (%): 7.76% and 4%
  Population Healthy Nuclei (%): 78.88% and 84%
  Population Hoechst High Intensity Objects (%): 0%
  Population Membrane Permeable-Phenotype (%): 3.28% and 2.04%
  Population Mitochondria Different-Phenotype (%): 4.92% and 4.76%
  Population Mitotic Cells (%): 93.55% and 76.19%
  Population Normal (%): 100%
  Population Pyknosed Nuclei (%): 13.36% and 12%
  Population Tubulin-Different-Phenotype (%): 8.2% and 19.05%
  Total Cell Count: 232 and 175
[4]
  Population Apoptotic (%): 16.22% and 35.71%
  Population Fragmented Nuclei (%): 14.71% and 5.24%
  Population Healthy Nuclei (%): 69.75% and 80.1%
  Population Hoechst High Intensity Objects (%): 0%
  Population Membrane Permeable-Phenotype (%): 3.61% and 5.88%
  Population Mitochondria Different-Phenotype (%): 4.22% and 5.23%
  Population Mitotic Cells (%): 83.78% and 64.29%
  Population Normal (%): 100%
  Population Pyknosed Nuclei (%): 15.55% and 14.66%
  Population Tubulin-Different-Phenotype (%): 11.45% and 16.99%
  Total Cell Count: 238 and 191
[5]
  Population Apoptotic (%): 8.33% and 10.53%
  Population Fragmented Nuclei (%): 8.8% and 5.49%
  Population Healthy Nuclei (%): 86.4% and 84.07%
  Population Hoechst High Intensity Objects (%): 0%
  Population Membrane Permeable-Phenotype (%): 0.93% and 1.96%
  Population Mitochondria Different-Phenotype (%): 10.19% and 2.61%
  Population Mitotic Cells (%): 91.67% and 89.47%
  Population Normal (%): 100%
  Population Pyknosed Nuclei (%): 4.8% and 10.44%
  Total Cell Count: 250 and 182
[6]
  Population Apoptotic (%): 11.76% and 33.33%
  Population Fragmented Nuclei (%): 10.61% and 5.58%
  Population Healthy Nuclei (%): 82.45% and 88.32%
  Population Hoechst High Intensity Objects (%): 0%
  Population Membrane Permeable-Phenotype (%): 0% and 2.3%
  Population Mitochondria Different-Phenotype (%): 9.9% and 4.02%
  Population Mitotic Cells (%): 88.24% and 66.67%
  Population Normal (%): 100%
  Population Pyknosed Nuclei (%): 6.94% and 6.09%
  Total Cell Count: 245 and 197

## Cl.Cl.N#Cc1ccc(O[C@@H]2c3ccccc3C[C@H]2N2CCC[C@@H](N)C2)c(Cl)c1
[1]
  Population Apoptotic (%): 13.21% and 14.29%
  Population Fragmented Nuclei (%): 8.33% and 10.47%
  Population Healthy Nuclei (%): 57.69% and 74.87%
  Population Hoechst High Intensity Objects (%): 0%
  Population Membrane Permeable-Phenotype (%): 6.67% and 4.9%
  Population Mitochondria Different-Phenotype (%): 20% and 19.58%
  Population Mitotic Cells (%): 86.79% and 85.71%
  Population Normal (%): 100%
  Population Pyknosed Nuclei (%): 33.97% and 14.66%
  Population Tubulin-Different-Phenotype (%): 35.56% and 58.04%
  Total Cell Count: 156 and 191
[2]
  Population Apoptotic (%): 14.81% and 27.63%
  Population Fragmented Nuclei (%): 18.93% and 7.94%
  Population Healthy Nuclei (%): 49.11% and 64.62%
  Population Hoechst High Intensity Objects (%): 0%
  Population Membrane Permeable-Phenotype (%): 3.61% and 6.15%
  Population Mitochondria Different-Phenotype (%): 62.65% and 43.58%
  Population Mitotic Cells (%): 85.19% and 72.37%
  Population Normal (%): 100%
  Population Pyknosed Nuclei (%): 31.95% and 27.44%
  Population Tubulin-Different-Phenotype (%): 78.31% and 88.83%
  Total Cell Count: 169 and 277
[3]
  Population Fragmented Nuclei (%): 6.79% and 14.63%
  Population Healthy Nuclei (%): 62.35% and 76.59%
  Population Hoechst High Intensity Objects (%): 0%
  Population Membrane Permeable-Phenotype (%): 4.95% and 3.18%
  Population Mitochondria Different-Phenotype (%): 18.81% and 13.38%
  Population Mitotic Cells (%): 98% and 77.78%
  Population Normal (%): 100%
  Population Tubulin-Different-Phenotype (%): 36.63% and 57.32%
  Total Cell Count: 162 and 205
[4]
  Population Apoptotic (%): 29.27% and 37.5%
  Population Fragmented Nuclei (%): 11.58% and 4.05%
  Population Healthy Nuclei (%): 66.84% and 78.5%
  Population Hoechst High Intensity Objects (%): 0%
  Population Membrane Permeable-Phenotype (%): 2.36% and 3.17%
  Population Mitochondria Different-Phenotype (%): 70.08% and 55.16%
  Population Mitotic Cells (%): 70.73% and 62.5%
  Population Normal (%): 100%
  Population Pyknosed Nuclei (%): 21.58% and 17.45%
  Population Tubulin-Different-Phenotype (%): 85.83% and 88.1%
  Total Cell Count: 190 and 321
[5]
  Population Apoptotic (%): 20% and 38.89%
  Population Fragmented Nuclei (%): 13.79% and 11.43%
  Population Healthy Nuclei (%): 78.82% and 80%
  Population Hoechst High Intensity Objects (%): 0%
  Population Membrane Permeable-Phenotype (%): 1.88% and 1.79%
  Population Mitochondria Different-Phenotype (%): 16.88% and 10.12%
  Population Mitotic Cells (%): 80% and 61.11%
  Population Normal (%): 100%
  Population Pyknosed Nuclei (%): 7.39% and 8.57%
  Population Tubulin-Different-Phenotype (%): 32.5% and 59.52%
  Total Cell Count: 203 and 210
[6]
  Population Apoptotic (%): 37.5% and 50%
  Population Healthy Nuclei (%): 75.86% and 86.13%
  Population Hoechst High Intensity Objects (%): 0%
  Population Membrane Permeable-Phenotype (%): 0.57% and 3.37%
  Population Mitochondria Different-Phenotype (%): 42.61% and 26.22%
  Population Mitotic Cells (%): 62.5% and 50%
  Population Normal (%): 100%
  Population Pyknosed Nuclei (%): 3.45% and 7.1%
  Population Tubulin-Different-Phenotype (%): 79.55% and 86.89%
  Total Cell Count: 232 and 310
